How the values were obtained:
[1] = Therapeutic index, ratio of IC50 for mouse Peritoneal macrophages to IC50 for SSG-resistant Leishmania donovani 39 amastigote infected in mouse peritoneal macrophages; conditions: read-out: Ratio IC50
[2] = Cytotoxicity against mouse Peritoneal macrophages cells after 72 hrs by MTS assay; assay type: cell-based; conditions: Peritoneal macrophage cell
Procedure, shortened: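 Primary mouse peritoneal elicited macrophages were seeded at 2 × 10^4 cells per well in DMEM with 10% heat-inactivated FBS. They were exposed to graded doses for 72 h at 37 °C in 5% CO2. Survival was read by MTS/PMS tetrazolium reduction (OD 490 nm) relative to untreated control. The IC50 was the concentration halving OD. Results are mean ± SEM of 1–4 independent experiments.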

[3] = system: Leishmania donovani; assay: Antimicrobial activity against SSG-resistant Leishmania donovani 39 amastigote infected in mouse peritoneal macrophages assessed as inhibition of parasite growth after 72 hrs by Giemsa staining method; assay type: functional, organism-based; conditions: Leishmania donovani, 39, 72 h
Procedure, shortened: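 Mouse peritoneal elicited macrophages were seeded on coverslips at 1 × 10^5 cells per well in DMEM with 10% heat-inactivated FBS and left to attach overnight. They were infected overnight with late-log Ld39 promastigotes (parasite:macrophage 20:1) at 37 °C, 5% CO2, then washed. Compounds were applied for 72 h at 37 °C. Giemsa-stained amastigotes per 100 macrophages gave IC50; N = 1−3.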

[4] = system: Leishmania donovani; assay: Antimicrobial activity against SSG-resistant Leishmania donovani 39 promastigote assessed as inhibition of parasite growth after 72 hrs by MTS assay; assay type: functional, organism-based; conditions: Leishmania donovani, 39, 72 h
Procedure, shortened: (§1)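 Promastigotes were grown in Schneider's medium pH 6.9 with 10% heat-inactivated FBS at 27 °C, seeded at 1 × 10^5 per well, and exposed to serial concentrations for 72 h at 27 °C. Compounds were in DMSO (≤1% final) or water. MTS:PMS (20:1) was added for 4 h, then OD490 was read. Survival was % of untreated control; IC50 = concentration halving OD; N = 1−4.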

[5] = system: Leishmania donovani; assay: Antimicrobial activity against wild-type Leishmania donovani AG83 promastigote assessed as inhibition of parasite growth after 72 hrs by MTS assay; assay type: functional, organism-based; conditions: AG83, 72 h
Procedure, shortened: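 Promastigotes were grown in Schneider's medium pH 6.9 with 10% heat-inactivated FBS at 27 °C, seeded at 1 × 10^5 per well, and exposed to serial concentrations for 72 h at 27 °C. Compounds were in DMSO (≤1% final) or water. MTS:PMS (20:1) was added for 4 h, then OD490 was read.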

[6] = system: RAW264.7; assay: Cytotoxicity against mouse RAW264.7 cells after 72 hrs by MTS assay; assay type: cell-based; conditions: RAW264.7, 72 h
Procedure, shortened: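 RAW 264.7 murine macrophage line was plated at 1 × 10^4 cells per well in supplemented DMEM. Cells received a graded compound series for 72 h at 37 °C, 5% CO2, with a maximum of 1% DMSO. Viability was measured by MTS with PMS coupling at OD 490 nm, as percent of untreated control. The IC50 was the concentration reducing OD by half, given as mean ± SEM, N = 1–4.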

[7] = system: Leishmania donovani; assay: Antimicrobial activity against pentamidine-resistant Leishmania donovani AG83PentR50 promastigote assessed as inhibition of parasite growth after 72 hrs by MTS assay; assay type: functional, organism-based; conditions: AG83PentR50, 72 h; procedure, shortened: as §1

SMILES	selectivity ratio [1]	IC50 [2] [µM]	IC50 [3] [µM]	IC50 [4] [µM]	IC50 [5] [µM]	IC50 [6] [µM]	IC50 [7] [µM]
O=c1cc(-c2ccccc2OCCOCCN(CCOCCOc2ccccc2-c2cc(=O)c3ccccc3o2)Cc2ccncc2)oc2ccccc12	> 1.6	> 11	7	4	2.3		
O=c1cc(-c2ccc(OCCN(CCOc3ccc(-c4cc(=O)c5ccccc5o4)cc3)Cc3ccncc3)cc2)oc2ccccc12	> 10	> 58	5.8	> 50	1.4		
CCCCCCCCCCCCCCCCOP(=O)([O-])OCC[N+](C)(C)C [MILTEFOSINE]		75.3	16	17.3		20	9.3
Cc1c(-c2ccc(OCCOCCOCCOCCOc3ccc(-c4oc5ccccc5c(=O)c4C)cc3)cc2)oc2ccccc2c1=O				> 19	6.9	8.1	> 20
O=c1cc(-c2ccc(OCCOCCOCCOCCOCCOCCOCCOc3ccc(-c4cc(=O)c5ccccc5o4)cc3)cc2)oc2ccccc12				10.3	6.2	4.8	7.3
O=c1cc(-c2cccc(OCCOCCN(CCOCCOc3cccc(-c4cc(=O)c5ccccc5o4)c3)Cc3ccncc3)c2)oc2ccccc12	> 21.7	> 50	2.3	0.44	0.19		
O=c1cc(-c2ccc(OCCOCCN(CCOCCOc3ccc(-c4cc(=O)c5ccccc5o4)cc3)Cc3ccncn3)cc2)oc2ccccc12	> 23.6	> 33	1.4	0.58	0.44		
Cc1ccc2c(=O)cc(-c3ccc(OCCOCCOCCOCCOCCOCCOc4ccc(-c5cc(=O)c6ccc(C)cc6o5)cc4)cc3)oc2c1				5.3	6.7	5.3	4.1
O=c1cc(-c2ccc(OCCOCCOCCOCCOCCOc3ccc(-c4cc(=O)c5ccc(F)cc5o4)cc3)cc2)oc2cc(F)ccc12				4.8	4.1	> 100	3.7
O=c1cc(-c2ccc(OCCOCCOCCOc3ccc(-c4cc(=O)c5ccccc5o4)cc3)cc2)oc2ccccc12				> 24	> 24	> 95	> 24
O=c1cc(-c2ccc(OCCOCCN(CCOCCOc3ccc(-c4cc(=O)c5ccccc5o4)cc3)Cc3ccnc(Br)c3)cc2)oc2ccccc12	> 10	> 100	> 10	> 50	1.8		
O=c1cc(-c2ccc(OCCOCCOCCOCCOCCOc3ccc(-c4cc(=O)c5ccccc5o4)cc3)cc2)oc2ccccc12				7.8	5.3	8.9	10.4
O=c1cc(-c2ccc(OCCOCCOCCOCCOCCOCCOCCOCCOc3ccc(-c4cc(=O)c5ccccc5o4)cc3)cc2)oc2ccccc12				4.6	5	4.4	6
CCc1ccc2oc(-c3ccc(OCCOCCOCCOCCOc4ccc(-c5cc(=O)c6cc(CC)ccc6o5)cc4)cc3)cc(=O)c2c1				> 24	> 24	> 100	> 24
COc1cc(-c2cc(=O)c3ccccc3o2)ccc1OCCOCCN(CCOCCOc1ccc(-c2cc(=O)c3ccccc3o2)cc1OC)Cc1ccncc1		2.7		0.69	0.63		
O=c1cc(-c2ccc(OCCOCCOCCOCCOCCOCCOc3ccc(-c4cc(=O)c5ccc(F)cc5o4)cc3)cc2)oc2cc(F)ccc12				4.2	4.2	7.8	4.6
CC(C)(C)OC(=O)N(CCOCCOc1ccc(-c2cc(=O)c3ccccc3o2)cc1)CCOCCOc1ccc(-c2cc(=O)c3ccccc3o2)cc1				1.6	3.2	> 100	1.1
O=c1cc(-c2ccc(OCCOCCN(CCOCCOc3ccc(-c4cc(=O)c5ccccc5o4)cc3)Cc3cccnc3)cc2)oc2ccccc12	13.8	33.1	2.4	0.98	0.56		
O=c1c(OCCOCCN(CCOCCOc2c(-c3ccccc3)oc3ccccc3c2=O)Cc2ccncc2)c(-c2ccccc2)oc2ccccc12	> 10.6	> 33	3.1	3.1	2.5		

SMILES	selectivity ratio [1]	IC50 [2] [µM]	IC50 [3] [µM]	IC50 [4] [µM]	IC50 [5] [µM]	IC50 [6] [µM]	IC50 [7] [µM]
O=c1cc(-c2ccc(OCCOCCN(CCOCCOc3ccc(-c4cc(=O)c5cc(F)ccc5o4)cc3)Cc3ccncc3)cc2)oc2ccc(F)cc12	> 32.3	> 100	3.1	0.36	0.31		
O=c1cc(-c2ccc(OCCOCCOCCOCCOCCOCCOCCOCCOCCOc3ccc(-c4cc(=O)c5ccccc5o4)cc3)cc2)oc2ccccc12				8.6	9.4	8.1	10.6
CCc1ccc2oc(-c3ccc(OCCOCCOCCOCCOCCOc4ccc(-c5cc(=O)c6cc(CC)ccc6o5)cc4)cc3)cc(=O)c2c1				4.6	4.7	> 200	6.3
O=c1cc(-c2ccc(OCCOCCOCCOc3ccc(-c4cc(=O)c5c(O)cc(O)cc5o4)cc3)cc2)oc2cc(O)cc(O)c12				2.7	5.6	> 200	6.7
Cc1ccc2oc(-c3ccc(OCCOCCOCCOCCOc4ccc(-c5cc(=O)c6cc(C)ccc6o5)cc4)cc3)cc(=O)c2c1				> 24	> 24	> 100	> 24
O=c1cc(-c2ccc(OCCOCCOCCOCCOc3ccc(-c4cc(=O)c5c(O)cc(O)cc5o4)cc3)cc2)oc2cc(O)cc(O)c12				1.9	2.2	> 200	3.1
O=c1cc(-c2ccc(OCCOCCOCCOCCOCCOCCOc3ccc(-c4cc(=O)c5ccccc5o4)cc3)cc2)oc2ccccc12				4.3	4.8	7.1	4.9
Cc1c(-c2ccc(OCCOCCOCCOCCOCCOCCOc3ccc(-c4oc5ccccc5c(=O)c4C)cc3)cc2)oc2ccccc2c1=O				2.8	1.9	2.3	2.5
Cc1ccc2oc(-c3ccc(OCCOCCOCCOCCOCCOCCOc4ccc(-c5cc(=O)c6cc(C)ccc6o5)cc4)cc3)cc(=O)c2c1				3.6	2.2	> 100	> 24
O=c1cc(-c2ccc(OCCOCCOCCOCCOc3ccc(-c4cc(=O)c5ccccc5o4)cc3)cc2)oc2ccccc12				> 24	> 24	> 100	> 24
O=C(O)CCC(=O)N(CCOCCOc1ccc(-c2cc(=O)c3ccccc3o2)cc1)CCOCCOc1ccc(-c2cc(=O)c3ccccc3o2)cc1				> 100	> 100	65	27
O=c1cc(-c2ccc(OCCOCCOc3ccc(-c4cc(=O)c5ccccc5o4)cc3)cc2)oc2ccccc12				> 24	> 24	> 100	> 24
O=c1cc(-c2ccc(OCCOCCOCCOCCOc3ccc(-c4cc(=O)c5ccc(F)cc5o4)cc3)cc2)oc2cc(F)ccc12				2.4	2.6	> 200	2.3
Cc1ccc2oc(-c3ccc(OCCOCCOCCOCCOCCOc4ccc(-c5cc(=O)c6cc(C)ccc6o5)cc4)cc3)cc(=O)c2c1				4.3	> 24	> 100	> 24
CCc1ccc2oc(-c3ccc(OCCOCCOCCOCCOCCOCCOc4ccc(-c5cc(=O)c6cc(CC)ccc6o5)cc4)cc3)cc(=O)c2c1				2.5	3.1	5.5	3.3
O=c1cc(-c2ccc(OCCOCCNCCOCCOc3ccc(-c4cc(=O)c5ccccc5o4)cc3)cc2)oc2ccccc12				2.3	3.3	2.1	1.1
Cc1c(-c2ccc(OCCOCCOCCOCCOCCOc3ccc(-c4oc5ccccc5c(=O)c4C)cc3)cc2)oc2ccccc2c1=O				4.2	4.8	3.1	4.6
Cc1ccc2c(=O)cc(-c3ccc(OCCOCCOCCOCCOCCOc4ccc(-c5cc(=O)c6ccc(C)cc6o5)cc4)cc3)oc2c1				7.9	4.4	> 80	3.8
